ChEMBL document CHEMBL4130370, “Discovery of 5,6-diaryl-1,2,4-triazines hybrids as potential apoptosis inducers” (Eur J Med Chem, 2017)
The source made the active and inactive calls. The rule behind the calls is not given here.

What was measured:
PC-3 = assay: Antiproliferative activity against human PC3 cells after 48 hrs by MTT assay; type: functional, cell-based; settings: PC-3, 48 h
Outline: (§1)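 Cells exposed to compounds for 48 h, then read by MTT. IC50 is the concentration giving 50% inhibition of tumour cell proliferation, taken from dose-response curves. Values are means±SD of three independent experiments. 5-FU was the reference drug.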

MGC-803 [1] = assay: Antiproliferative activity against human MGC803 cells after 48 hrs by MTT assay; type: functional, cell-based; settings: MGC-803, 48 h; outline: as §1
ECa-109 cell line = assay: Antiproliferative activity against human EC109 cells after 48 hrs by MTT assay; type: functional, cell-based; settings: ECa-109, 48 h; outline: as §1
MGC-803 [2] = assay: Induction of apoptosis in human MGC803 cells assessed as late apoptotic cells at 10 uM after 48 hrs Annexin V-FITC/propidium iodide based flow cytometry (1%); type: functional
Outline: (§2)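 MGC-803 cells treated at 0, 6, 8 or 10 µM for 48 h. Cells then double-stained with Annexin V-FITC and propidium iodide and analysed by biparametric flow cytometry.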

MGC-803 [3] = assay: Induction of apoptosis in human MGC803 cells assessed as increase in Bax expression after 48 hrs by Western blot analysis; type: functional, cell-based
Outline: (§3)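 MGC-803 cells treated at 0, 6, 8 or 10 µM for 48 h, then Western blotted. Band levels analysed statistically against control. Results representative of three independent experiments.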

MGC-803 [4] = assay: Cell cycle arrest in human MGC803 cells assessed as accumulation at G2/M phase after 48 hrs by propidium iodide-staining based flow cytometry; type: functional
Outline: (§4)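 MGC-803 cells treated at 0, 6 or 8 µM for 48 h. Cells then fixed, stained with propidium iodide and analysed by flow cytometry for cell-cycle phase distribution.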

MGC-803 [5] = assay: Induction of apoptosis in human MGC803 cells after 48 hrs Annexin V-FITC/propidium iodide based flow cytometry; type: functional, cell-based; outline: as §2
MGC-803 [6] = assay: Induction of mitochondrial membrane potential loss in human MGC803 cells assessed as collapse of the mitochondrial membrane potential at 10 uM after 48 hrs by JC-1 staining based flow cytometry (reference value: 4.1%); type: functional
Outline: (§5)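 MGC-803 cells treated with vehicle or 6, 8 or 10 µM for 48 h. Mitochondrial membrane potential measured by JC-1 dye retention on flow cytometry.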

MGC-803 [7] = assay: Induction of apoptosis in human MGC803 cells assessed as increase in DR4 expression after 48 hrs by Western blot analysis; type: functional, cell-based; outline: as §3
MGC-803 [8] = assay: Induction of apoptosis in human MGC803 cells assessed as decrease in Bcl2 expression up to 10 uM after 48 hrs by Western blot analysis; type: functional, cell-based
MGC-803 [9] = assay: Induction of morphological changes in human MGC803 cells assessed as rounding up of cells at 6 to 10 uM after 48 hrs by inverted microscopic analysis; type: functional, cell-based
Outline: (§6)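 MGC-803 cells incubated at 0, 6, 8 or 10 µM for 48 h. Morphology then recorded under an inverted microscope at ×400.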

MGC-803 [10] = assay: Induction of apoptosis in human MGC803 cells assessed as chromatin condensation at 6 to 10 uM after 48 hrs by Hoechst 33258-staining based fluorescent microscopy; type: functional, cell-based
Outline: (§7)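 MGC-803 cells incubated at the indicated concentrations for 48 h. Nuclei then stained (legend says DAPI; methods say Hoechst 33258) and viewed by fluorescence microscopy at ×400.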

MGC-803 [11] = assay: Induction of mitochondrial membrane potential loss in human MGC803 cells assessed as collapse of the mitochondrial membrane potential at 8 uM after 48 hrs by JC-1 staining based flow cytometry (reference value: 4.1%); type: functional; outline: as §5
MGC-803 [12] = assay: Induction of apoptosis in human MGC803 cells assessed as late apoptotic cells at 8 uM after 48 hrs Annexin V-FITC/propidium iodide based flow cytometry (1%); type: functional; outline: as §2
MGC-803 [13] = assay: Induction of apoptosis in human MGC803 cells assessed as decrease in Bcl-xl expression up to 10 uM after 48 hrs by Western blot analysis; type: functional, cell-based
MGC-803 [14] = assay: Induction of apoptosis in human MGC803 cells assessed as increase in cleaved caspase-3 expression after 48 hrs by Western blot analysis; type: functional, cell-based; outline: as §3
GES1 = assay: Cytotoxicity against human GES-1 cells after 48 hrs by MTT assay; type: cell-based; settings: GES1, 48 h
MGC-803 [15] = assay: Cell cycle arrest in human MGC803 cells assessed as accumulation at G2/M phase at 6 uM after 48 hrs by propidium iodide-staining based flow cytometry (19.75%); type: functional; outline: as §4
MGC-803 [16] = assay: Induction of apoptosis in human MGC803 cells assessed as necrotic cells at 10 uM after 48 hrs Annexin V-FITC/propidium iodide based flow cytometry (0.1%); type: functional; outline: as §2
MGC-803 [17] = assay: Induction of morphological changes in human MGC803 cells assessed as formation of cell debris at 6 to 10 uM after 48 hrs by inverted microscopic analysis; type: functional, cell-based; outline: as §6
MGC-803 [18] = assay: Cell cycle arrest in human MGC803 cells assessed as accumulation at G2/M phase at 8 uM after 48 hrs by propidium iodide-staining based flow cytometry (19.75%); type: functional; outline: as §4
MGC-803 [19] = assay: Induction of apoptosis in human MGC803 cells assessed as early apoptotic cells at 10 uM after 48 hrs Annexin V-FITC/propidium iodide based flow cytometry (2.3%); type: functional; outline: as §2
MGC-803 [20] = assay: Induction of apoptosis in human MGC803 cells assessed as early apoptotic cells at 8 uM after 48 hrs Annexin V-FITC/propidium iodide based flow cytometry (2.3%); type: functional; outline: as §2
MGC-803 [21] = assay: Induction of apoptosis in human MGC803 cells assessed as increase in cleaved PARP expression after 48 hrs by Western blot analysis; type: functional, cell-based; outline: as §3
MGC-803 [22] = assay: Induction of mitochondrial membrane potential loss in human MGC803 cells after 48 hrs by JC-1 staining based flow cytometry; type: functional, cell-based; outline: as §5
MGC-803 [23] = assay: Induction of mitochondrial membrane potential loss in human MGC803 cells assessed as collapse of the mitochondrial membrane potential at 6 uM after 48 hrs by JC-1 staining based flow cytometry (reference value: 4.1%); type: functional; outline: as §5
MGC-803 [24] = assay: Induction of apoptosis in human MGC803 cells assessed as viable cells at 10 uM after 48 hrs Annexin V-FITC/propidium iodide based flow cytometry (96.5%); type: functional; settings: MGC-803, 48 h, read-out: Activity; outline: as §2
MGC-803 [25] = assay: Induction of apoptosis in human MGC803 cells assessed as viable cells at 8 uM after 48 hrs Annexin V-FITC/propidium iodide based flow cytometry (96.5%); type: functional; settings: MGC-803, 48 h, read-out: Activity; outline: as §2
MGC-803 [26] = assay: Cell cycle arrest in human MGC803 cells assessed as accumulation at S phase at 6 uM after 48 hrs by propidium iodide-staining based flow cytometry (25.56%); type: functional; outline: as §4
MGC-803 [27] = assay: Induction of apoptosis in human MGC803 cells assessed as necrotic cells at 6 uM after 48 hrs Annexin V-FITC/propidium iodide based flow cytometry (0.1%); type: functional; outline: as §2
MGC-803 [28] = assay: Cell cycle arrest in human MGC803 cells assessed as accumulation at G1 phase at 8 uM after 48 hrs by propidium iodide-staining based flow cytometry (50.18%); type: functional; outline: as §4
MGC-803 [29] = assay: Induction of apoptosis in human MGC803 cells assessed as late apoptotic cells at 6 uM after 48 hrs Annexin V-FITC/propidium iodide based flow cytometry (1%); type: functional; outline: as §2
MGC-803 [30] = assay: Cell cycle arrest in human MGC803 cells assessed as accumulation at S phase at 8 uM after 48 hrs by propidium iodide-staining based flow cytometry (25.56%); type: functional; outline: as §4
MGC-803 [31] = assay: Induction of apoptosis in human MGC803 cells assessed as nuclear fragmentation at 6 to 10 uM after 48 hrs by Hoechst 33258-staining based fluorescent microscopy; type: functional, cell-based; outline: as §7
MGC-803 [32] = assay: Induction of apoptosis in human MGC803 cells assessed as early apoptotic cells at 6 uM after 48 hrs Annexin V-FITC/propidium iodide based flow cytometry (2.3%); type: functional; outline: as §2
MGC-803 [33] = assay: Inhibition of colony formation in human MGC803 cells up to 8 uM after 7 days; type: functional, cell-based
Outline: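 MGC-803 cells treated at various concentrations for about a week. Colonies then imaged and compared with untreated control.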

MGC-803 [34] = assay: Induction of apoptosis in human MGC803 cells assessed as necrotic cells at 8 uM after 48 hrs Annexin V-FITC/propidium iodide based flow cytometry (0.1%); type: functional; outline: as §2
MGC-803 [35] = assay: Cell cycle arrest in human MGC803 cells assessed as accumulation at G1 phase at 6 uM after 48 hrs by propidium iodide-staining based flow cytometry (50.18%); type: functional; outline: as §4
MGC-803 [36] = assay: Induction of apoptosis in human MGC803 cells assessed as nuclear condensation at 6 to 10 uM after 48 hrs by Hoechst 33258-staining based fluorescent microscopy; type: functional, cell-based; outline: as §7
MGC-803 [37] = assay: Induction of apoptosis in human MGC803 cells assessed as increase in cleaved caspase-9 expression after 48 hrs by Western blot analysis; type: functional, cell-based; outline: as §3
MGC-803 [38] = assay: Induction of apoptosis in human MGC803 cells assessed as viable cells at 6 uM after 48 hrs Annexin V-FITC/propidium iodide based flow cytometry (96.5%); type: functional; settings: MGC-803, 48 h, read-out: Activity; outline: as §2
SK-N-SH = assay: Antiproliferative activity against human SK-N-SH cells after 48 hrs by MTT assay; type: functional, cell-based

## C#CCSc1nnc(-c2ccccc2)c(-c2ccccc2)n1
PC-3
  IC50: > 100 µM
MGC-803 [1]
  IC50: > 100 µM
ECa-109 cell line
  IC50: > 100 µM

## O=C(O)CCSc1nnc(-c2ccccc2)c(-c2ccccc2)n1
PC-3
  IC50: > 100 µM
MGC-803 [1]
  IC50: > 100 µM
ECa-109 cell line
  IC50: > 100 µM

## Brc1ccc(Cn2cc(CSc3nnc(-c4ccccc4)c(-c4ccccc4)n3)nn2)cc1
PC-3
  IC50: 22 µM
MGC-803 [1]
  IC50: > 100 µM
ECa-109 cell line
  IC50: > 100 µM

## O=c1[nH]cc(F)c(=O)[nH]1 [FLUOROURACIL]
PC-3
  IC50: 12.9 µM
MGC-803 [1]
  IC50: 9.79 µM
ECa-109 cell line
  IC50: 56.2 µM

## Fc1ccc(Cn2cc(CSc3nnc(-c4ccccc4)c(-c4ccccc4)n3)nn2)cc1
MGC-803 [2]
  Activity: 27.3%
MGC-803 [3]
  Activity: Dose-dependent effect
MGC-803 [4]
  Activity: Dose-dependent effect
MGC-803 [5]
  Activity: Dose-dependent effect
MGC-803 [6]
  Activity: 42.9%
MGC-803 [7]
  Activity: Dose-dependent effect
MGC-803 [8]
  Activity: Active
MGC-803 [9]
  Activity: Active
MGC-803 [10]
  Activity: Active
MGC-803 [11]
  Activity: 17%
MGC-803 [12]
  Activity: 7%
MGC-803 [13]
  Activity: Active
MGC-803 [14]
  Activity: Dose-dependent effect
GES1
  IC50: 31.7 µM
MGC-803 [15]
  Activity: 26.75%
MGC-803 [16]
  Activity: 0.1%
MGC-803 [17]
  Activity: Active
MGC-803 [18]
  Activity: 34.39%
MGC-803 [19]
  Activity: 27.5%
MGC-803 [20]
  Activity: 16.9%
MGC-803 [21]
  Activity: Dose-dependent effect
MGC-803 [22]
  Activity: Dose-dependent effect
MGC-803 [23]
  Activity: 5.2%
MGC-803 [24]
  viability at 10 µM: 45.1%
MGC-803 [25]
  viability at 8 µM: 75.9%
MGC-803 [26]
  Activity: 25.11%
MGC-803 [27]
  Activity: 0.2%
MGC-803 [28]
  Activity: 30.03%
PC-3
  IC50: 10.6 µM
MGC-803 [29]
  Activity: 2.9%
MGC-803 [30]
  Activity: 25.87%
MGC-803 [31]
  Activity: Active
MGC-803 [32]
  Activity: 8.2%
MGC-803 [1]
  IC50: 7.59 µM
MGC-803 [33]
  inhibition: Dose-dependent effect
MGC-803 [34]
  Activity: 0.2%
MGC-803 [35]
  Activity: 41.49%
MGC-803 [36]
  Activity: Active
MGC-803 [37]
  Activity: Dose-dependent effect
ECa-109 cell line
  IC50: 19.1 µM
MGC-803 [38]
  viability at 6 µM: 88.7%

## c1ccc(Cn2cc(CSc3nnc(-c4ccccc4)c(-c4ccccc4)n3)nn2)cc1
PC-3
  IC50: 15.6 µM
MGC-803 [1]
  IC50: 11.3 µM
ECa-109 cell line
  IC50: 11.1 µM

## COc1ccc(C(=O)/C=C/c2ccc(-n3cc(CSc4nnc(-c5ccccc5)c(-c5ccccc5)n4)nn3)cc2)cc1
PC-3
  IC50: > 100 µM
MGC-803 [1]
  IC50: 36.7 µM
ECa-109 cell line
  IC50: > 100 µM

## O=C(/C=C/c1ccc(OCCCn2cc(CSC3=NCCS3)nn2)cc1)c1ccc(Br)cc1
SK-N-SH
  IC50: 8.16 µM

## COc1ccc(Cn2cc(CSc3nnc(-c4ccccc4)c(-c4ccccc4)n3)nn2)cc1
PC-3
  IC50: 27.5 µM
MGC-803 [1]
  IC50: 22.7 µM
ECa-109 cell line
  IC50: 28.4 µM
